Measurements pooled from the literature.
Compare with care: the assays were run in different laboratories.
Target: Vascular endothelial growth factor receptor 2 (KDR, Homo sapiens, UniProt P35968)

CC(C)(C)n1nc(-c2ccc3nc(OC4CC4)ccc3c2)c(C(N)=O)c1N — IC50 (cell-free assay): 450 nM
Cc1cc(Nc2cc3ncccc3c(N[C@@H]3C[C@H]4CC[C@@H](C3)N4CCC#N)n2)n[nH]1 — Kd (binding, competition with immobilised ligand): 620 nM
CNC(=O)c1cc2c(Oc3ccc(NC(=O)C4(C(=O)Nc5ccc(F)cc5)CC4)cc3)ccnc2cc1OC — IC50 (enzyme activity, inhibitor, radiometric): 6 nM
Cc1cc(Nc2cc(CN3CCOCC3)c3nc(C)c(Cc4ccc(Cl)cc4F)n3n2)n[nH]1 — IC50 (enzyme activity, inhibitor, TR-FRET): 109 nM
C=CC(=O)Nc1cccc(CN2C(=O)N(c3c(Cl)c(OC)cc(OC)c3Cl)Cc3cnc(NCCCCN(CC)CC)nc32)c1 — Kd (binding, competition with immobilised ligand): 210 nM
Cc1ccc(C(=O)Nc2ccc(Oc3cc4cnn(C)c4cc3-c3cn[nH]c3)c(F)c2)c(=O)n1-c1ccc(F)cc1 — IC50 (phosphorylation in cells, inhibitor, AlphaScreen): 347 nM
CN1CCN(c2ccc(Nc3ncc4cc(C#N)c(=O)n(C5CCCC5)c4n3)cc2)CC1 — IC50 (enzyme activity, inhibitor): 56.8 nM
CC(C)(C)n1nc(-c2cnc3cc(OC4CC4)ccc3c2)c(C(N)=O)c1N — IC50 (cell-free assay): 1090 nM
